Laboratory results: PMC10908290 (Drug Design, Development and Therapy, 2024)
Values after ≈ are worked out from the molar mass of the structure shown.

Columns and labels:
[1] = tested on: E. coli; test: Minimum inhibitory concentration, E. coli; assay type: cell-based; conditions: Escherichia coli, read-out: Minimal Inhibitory Concentration (MIC)
[2] = DPPH free radical scavenging; conditions: Table 6, unit not given
How it was run: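 Test compound solutions (25 or 100 µg/mL in methanol) added to 0.004% (w/v) methanolic DPPH. After 30 min incubation, absorbance read at 517 nm. Percent inhibition calculated against DPPH solution lacking test material. Run in triplicate.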

[3] = Cytotoxic activity, normal Vero cell line; assay type: cell-based; conditions: African green monkey, Vero cells (normal cell line)
[4] = tested on: mushroom tyrosinase; test: Mushroom tyrosinase inhibitory activity, spectrophotometric, L-DOPA substrate; assay type: biochemical
[5] = tested on: MCF-7; test: Cytotoxic activity, MCF-7; assay type: cell-based; conditions: for CC50: MCF7, read-out: LC50; for SI (Selectivity Index): IC50 value normal cell / IC50 value cancer cell (Vero / MCF-7)
[6] = tested on: S. aureus; test: Minimum inhibitory concentration, S. aureus; assay type: cell-based; conditions: Staphylococcus aureus, read-out: Minimal Inhibitory Concentration (MIC)
[7] = tested on: E. coli (MTCC 739); test: Antibacterial disc diffusion, E. coli; assay type: cell-based; conditions: Escherichia coli, MTCC739, 24 h, read-out: Diameter of Growth Inhibition Zone
How it was run: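 Test compound dissolved in DMSO at 100 μg/mL and loaded onto 8 mm sterile filter-paper discs. E. coli MTCC 739 prepared from pure colonies in sterile saline, adjusted to 0.5 McFarland, and swabbed onto Mueller-Hinton agar. Plates incubated 24 h at 37°C, then zone of inhibition measured. Ampicillin as reference. Mean ± SD of three independent experiments.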

Structure (SMILES): Cc1ccccc1NC(=O)C1C(=O)C(c2ccccc2)c2ccc3c(c21)C(=O)c1ccccc1C3=O (stereo not shown) [Compound 1, 2,6,11-Trioxo-3-Phenyl-N-(o-Tolyl)-2,3,6,11-Tetrahydro-1H-Cyclopenta[a]anthracene-1-Carboxamide]
- MIC [1]: > 100 µg/mL
- Antioxidant activity (100 µg/mL) [2]: 58.11
- CC50 [3]: 93.01 ± 0.05 µg/mL (≈ 197 µM)
- percentage of tyrosinase inhibition ([4]; 25 µg/mL): 13.72 ± 0.02%
- percentage of tyrosinase inhibition ([4]; 50 µg/mL): 49.30 ± 1.06%
- percentage of tyrosinase inhibition ([4]; 100 µg/mL): 51.23 ± 0.23%
- Tyrosinase inhibition IC50 ([4]; mean ± SE of three experiments): 77.62 ± 1.20 µg/mL
- CC50 ([5]; Homo sapiens): 87 ± 0.16 µg/mL (≈ 185 µM)
- IC (TGI) ([5]; Homo sapiens, MCF7, read-out: TGI): 60.1 ± 0.09 µM
- SI (Selectivity Index) [5]: 1.06
- Cytotoxic activity ([5]; Table 6, unit not given, equals MCF-7 LC50): 87.0± 0.16
- MIC [6]: 64 µg/mL (≈ 136 µM)

Structure (SMILES): O=c1cc(CO)occ1O [Kojic acid, reference compound]
- percentage of tyrosinase inhibition ([4]; 25 µg/mL): 56.23 ± 1.12%
- percentage of tyrosinase inhibition ([4]; 50 µg/mL): 67.21 ± 1.12%
- percentage of tyrosinase inhibition ([4]; 100 µg/mL): 84.65 ± 1.62%

Structure (SMILES): COc1cccc2c1C(=O)c1c(O)c3c(c(O)c1C2=O)C[C@@](O)(C(=O)CO)C[C@@H]3O[C@H]1C[C@H](N)[C@H](O)[C@H](C)O1 [Doxorubicin, reference compound]
- CC50 [3]: 19.85 ± 0.02 µg/mL (≈ 36.5 µM)
- CC50 ([5]; Homo sapiens): 0.74 ± 0.01 µg/mL (≈ 1.36 µM)
- SI (Selectivity Index) [5]: 26.82

Structure (SMILES): CC1(C)S[C@@H]2[C@H](NC(=O)[C@H](N)c3ccccc3)C(=O)N2[C@H]1C(=O)O [Ampicillin]
- zone of inhibition at 100 µg/mL [7]: 17 mm
